Measurements from ChEMBL document CHEMBL1128308, “Synthesis and antiinflammatory activity of certain 5,6,7,8-tetrahydroquinolines and related compounds” (J Med Chem, 1995).

How the values were obtained:
[1] = target: T1, Polyunsaturated fatty acid 5-lipoxygenase (Rattus norvegicus) (UniProt P12527); assay: Inhibition of 5-lipoxygenase pathway in rat polymorphonuclear assay, by ability to inhibit formation of LTB4 AT 10 uM
T1 sequence (whole entry): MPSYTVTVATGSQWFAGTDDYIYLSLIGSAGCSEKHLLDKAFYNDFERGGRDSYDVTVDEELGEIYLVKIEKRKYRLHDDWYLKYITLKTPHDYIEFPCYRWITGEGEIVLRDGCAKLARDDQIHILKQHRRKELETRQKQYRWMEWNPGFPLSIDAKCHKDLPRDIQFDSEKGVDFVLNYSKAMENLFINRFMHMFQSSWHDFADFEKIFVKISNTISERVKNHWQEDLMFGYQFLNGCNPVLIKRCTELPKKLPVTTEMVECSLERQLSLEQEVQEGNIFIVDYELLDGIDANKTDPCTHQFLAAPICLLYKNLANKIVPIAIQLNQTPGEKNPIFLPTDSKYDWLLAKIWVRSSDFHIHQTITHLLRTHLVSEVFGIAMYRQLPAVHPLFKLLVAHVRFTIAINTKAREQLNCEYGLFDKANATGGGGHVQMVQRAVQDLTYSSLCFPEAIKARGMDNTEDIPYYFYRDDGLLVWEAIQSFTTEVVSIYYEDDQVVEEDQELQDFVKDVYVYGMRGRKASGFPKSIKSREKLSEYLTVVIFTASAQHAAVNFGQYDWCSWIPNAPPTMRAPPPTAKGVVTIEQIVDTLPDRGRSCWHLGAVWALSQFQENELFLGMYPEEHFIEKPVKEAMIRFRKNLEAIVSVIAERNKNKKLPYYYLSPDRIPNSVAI

[2] = target: T1, Polyunsaturated fatty acid 5-lipoxygenase (Rattus norvegicus); assay: Inhibition of 5-lipoxygenase pathway in rat polymorphonuclear assay (inhibition of 5-HETE formation)
In short: (§1)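 Rat polymorphonuclear leucocytes at 10^7 cells/mL in HBSS (Mg2+, Ca2+, 10 mM cysteine) were preincubated with compound, added in DMSO, for 10 min at 37 °C with shaking. Radiolabeled eicosanoids (5-HETE for the 5-LO pathway, TXB2 for the CO pathway) were separated by HPLC and detected with an in-line radioactivity detector. Results are given as percent change at 10 µM or 50 µM.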

Rattus norvegicus [3] = assay: Antiinflammatory activity by rat Carrageenan edema assay at 50 mg/kg peroral administration (3h edema).; assay type: functional; conditions: route oral
In short: (§2)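 Groups of six male Sprague-Dawley rats (150-165 g) were dosed po in 0.5% methyl cellulose. One hour later, 0.1 mL of 1% carrageenan was injected subplantar into the right hind paw. Edema was taken as the 3 h paw volume minus the zero-time volume and expressed as percent change versus vehicle; screening dose was 50 mg/kg po.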

Rattus norvegicus [4] = assay: Antiinflammatory activity by rat adjuvant arthritis assay at 30 mg/kg peroral administration (uninjected paw at day 16).; conditions: route oral
[5] = target: T1, Polyunsaturated fatty acid 5-lipoxygenase (Rattus norvegicus); assay: 5-lipoxygenase Inhibitory activity against rat polymorphonuclear leucocytes using 5-HETE; in short: as §1
[6] = target: T1, Polyunsaturated fatty acid 5-lipoxygenase (Rattus norvegicus)
[7] = target: T1, Polyunsaturated fatty acid 5-lipoxygenase (Rattus norvegicus); remark: listed apart in the source
[8] = target: Cyclooxygenase (Rattus norvegicus) (UniProt P35355+Q63921)
[9] = target: T1, Polyunsaturated fatty acid 5-lipoxygenase (Rattus norvegicus); assay: Inhibition of 5-lipoxygenase pathway was evaluated in rat polymorphonuclear assay by compound (50 uM) ability to inhibit formation of 5-HETE; in short: as §1
Rattus norvegicus [10] = assay: Anti-inflammatory activity by rat carrageenan edema assay. (3h edema).; assay type: functional; in short: as §2
Rattus norvegicus [11] = species: Rattus norvegicus; assay: Anti-inflammatory activity by rat adjuvant Arthritis assay..
Rattus norvegicus [12] = species: Rattus norvegicus; assay: Anti-inflammatory activity by rat acute gastric irritation assay, activity is expressed as Ulcerogenic dose (UD50).; assay type: functional, Stomach
In short: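 Male Sprague-Dawley rats (190-220 g) were fasted for 18 h, then given compound in 0.5% Tween 80 by gastric intubation at 1 mL/100 g, with groups of 8 scored blind. At 4 h, gastric irritation was scored 0-3: 0 none, 1 redness, 2 ≤5 lesions, 3 >5 lesions. The ulcerogenic dose is the dose at which 50% of rats had at least one lesion.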

[13] = target: T1, Polyunsaturated fatty acid 5-lipoxygenase (Rattus norvegicus); remark: listed apart in the source

| SMILES | Change [1] [%] | Change [2] [%] | Change (Rattus norvegicus [3]) [%] | Change (Rattus norvegicus [4]) [%] | further results |
| --- | --- | --- | --- | --- | --- |
| Cc1cnc2c(c1)CCCC2[S+]([O-])c1ccccc1 (stereo unspecified) | 13 | 50 | -25 | 13 | – |
| Cc1ccc([C@H](O)[C@@H]2CCCCc3cccnc32)cc1 | -37 | -31 | -26 | -32 | – |
| Cc1ccc(C(O)c2nc3c(cc2C)CCCC3)cc1 (stereo unspecified) | -23 | -44 | -12.5 | -34 | – |
| Cc1ccc([C@H](O)[C@@H]2CCCc3cc(C)cnc32)cc1 | -48 | -49 | -33 | 49 | – |
| Cc1cc2c(nc1C(O)c1cccc(Cl)c1)CCCCC2 (stereo unspecified) | -51 | -42 | -28 | 30 | – |
| COc1cccc(C(O)c2nc3c(cc2C)CCCCC3)c1 (stereo unspecified) | -50 | -34 | -28 | -14 | – |
| Cc1ccc([C@@H](O)[C@@H]2CCCCc3cccnc32)cc1 | -37 | -37 | -33 | -42 | – |
| Cc1cnc2c(c1)CCCC2Sc1ccccc1 (stereo unspecified) | -39 | – | -21 | -27 | Change [5]: -50% |
| Cc1cnc2c(c1)CCCC2S(=O)(=O)c1ccccc1 (stereo unspecified) | 6 | 0 | -22 | -2 | – |
| CC(c1cc2ccccc2s1)N(O)C(N)=O (stereo unspecified) | – | – | – | – | IC50 [6]: 0.4 µM; IC50 [7]: 0.3 µM; IC50 [8]: 16 µM |
| Cc1ccc([C@@H](O)[C@@H]2CCCc3cc(C)cnc32)cc1 | -11 | -27 | -15 | -3 | – |
| Cc1cccc(C(=O)C2CCCc3cccnc32)c1 (stereo unspecified) | -11 | – | -6 | -16 | Change [5]: 23% |
| Cc1ccnc2c1CCC/C2=C/c1ccncc1 | -25 | – | -17 | -49 | Change [5]: -17% |
| Cc1ccc(/C=C2\c3ncc(C)cc3CCC2(C)C)cc1 | 86 | – | -48 | 8 | Change [5]: 97% |
| Cc1ccnc2c1CCC/C2=C\c1ccncc1 | -4 | – | -15 | 3 | Change [5]: 9% |
| Cc1ccc(C(C)(O)c2nc3c(cc2C)CCCCC3)cc1 (stereo unspecified) | -13 | -14 | 2.5 | -4 | – |
| COc1cc(/C=C2\CCCc3cc4ccccc4nc32)ccc1OC(C)=O | – | – | -39 | 14 | Change [9]: -100% |
| Cc1ccc([C@@H](O)[C@H]2c3ncc(C)cc3CCC2(C)C)cc1 | 8 | 27 | -19 | -39 | – |
| NC1=NN(c2cccc(C(F)(F)F)c2)CC1 [BW-755C] | – | – | – | – | ED50 (Rattus norvegicus [10]): 72 mg/kg; IC50 [6]: 11 µM; IC50 [7]: 10 µM; ED50 (Rattus norvegicus [11]): 38 mg/kg |
| Cc1ccc(S(=O)(=O)NC2CCCc3cc(C)cnc32)cc1 (stereo unspecified) | 2 | – | -33 | 77 | Change [5]: -16% |
| Cc1ccc(C(=O)c2nc3c(cc2C)CCCCC3)cc1 | -52 | -49 | -59 | -26 | – |

| SMILES | Change [1] [%] | Change [2] [%] | Change (Rattus norvegicus [3]) [%] | Change (Rattus norvegicus [4]) [%] | further results |
| --- | --- | --- | --- | --- | --- |
| Cc1cc2c(nc1C(O)c1ccccc1)CCCCC2 (stereo unspecified) | -4 | -29 | -45 | -45 | – |
| COc1cc(/C=C2\CCCc3cc(C)cnc32)ccc1O | – | – | -36 | -1 | – |
| C/C(=C1\CCCc2c(C)ccnc21)c1ccc(C)cc1 | -22 | – | -15 | -14 | Change [5]: 7% |
| Cc1ccc(C(=O)C2CCCc3c(C)ccnc32)cc1 (stereo unspecified) | -34 | – | -12 | 19 | Change [5]: -41% |
| CC(C)Cc1ccc(C(C)C(=O)O)cc1 (stereo unspecified) [IBUPROFEN] | – | – | – | – | UD50 (Rattus norvegicus [12]): 42 mg/kg; IC50 [13]: > 50 µM; IC50 [6]: > 50 µM; ED50 (Rattus norvegicus [11]): 95 mg/kg |
| Cc1cc2c(nc1C(O)c1ccc(C(F)(F)F)cc1)CCCCC2 (stereo unspecified) | 40 | 5 | -24 | -18 | – |
| Cc1ccc(C(N)c2nc3c(cc2C)CCCCC3)cc1 (stereo unspecified) | -29 | -23 | -10 | -3 | – |
| Cc1ccc(/C=C2\CCCc3cc(C)cnc32)cc1 | – | – | -47 | 17 | Change [9]: -28% |
| COc1ccc2cc([C@H](C)C(=O)O)ccc2c1 | – | – | – | – | IC50 [6]: > 100 µM; IC50 [7]: > 100 µM; IC50 [8]: 0.1 µM |
| Cc1cc2c(nc1C(O)c1cccs1)CCCCC2 (stereo unspecified) | 34 | 37 | -9.5 | -6 | – |
| Cc1ccc(C(=O)C2CCCc3c(C)ccnc32)cc1C (stereo unspecified) | -53 | – | -25 | -28 | Change [5]: -50% |
| Cc1ccc(C(O)c2ccc3c(n2)CCCCC3)cc1 (stereo unspecified) | -25 | -28 | -26 | -33 | – |
| Cc1ccc(C(O)c2nc3c(cc2C)CCC3)cc1 (stereo unspecified) | -43 | -45 | -3.5 | -2 | – |
| COC(c1ccc(C)cc1)c1nc2c(cc1C)CCCCC2 (stereo unspecified) | -12 | -10 | -9.5 | -26 | – |
| Cc1ccc(C(O)Cc2ccc3c(n2)CCCCC3)cc1 (stereo unspecified) | -29 | -14 | -41 | 28 | – |
| C/C(=C1/CCCc2c(C)ccnc21)c1ccc(C)cc1 | -18 | – | -15 | 0 | Change [5]: 1% |
| Cc1ccc(Cc2nc3c(cc2C)CCCCC3)cc1 | -57 | -37 | -26 | – | – |
| Cc1ccnc2c1CCC/C2=C/c1ccnc2ccccc12 | -23 | – | -36 | -38 | Change [5]: -5% |
| COc1cc(/C=C2\CCCc3c(C)ccnc32)ccc1OC(C)=O | – | – | -45 | 23 | Change [9]: -100% |
| Cc1cc2c(nc1C(O)c1cccnc1)CCCCC2 (stereo unspecified) | 9 | -5 | -14 | 18 | – |
